Bioassay records from PubChem.
The full list was thinned out, with hits kept by preference.
CHOP inhibitor – inhibitors of CHOP induction in ER stress response; AID 2732; CHO-K1 CHOP-promoter luciferase, tunicamycin-induced, 15-18 h; inhibition, % at 10 µM; 220,000 tested, 3.8% active;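 active = compounds that reduced the stress-induced luciferase reporter signal by more than about 70% of percent inhibition, limit read from the data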;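 note: 0% = tunicamycin plus vehicle and 100% = wells without tunicamycin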
Jurkat NFkB inh – inhibitors of the PMA/ionomycin-induced NF-kB reporter in Jurkat cells; PMA/ionomycin-induced NF-kB luciferase reporter, luminescence; 330,000 tested, 0.53% active; AID 435003; inhibition, % at 4 µM; in the data active = inhibition above about 50%
CHOP UPR activ – activators of apoptotic arm of unfolded protein response (CHOP) | CHO-CHOP luciferase reporter, UPR activation, luminescence; percent of tunicamycin response over DMSO baseline | activation, % at 10 µM | 330,000 tested, 0.34% active | AID 449763;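 active = at 10 µM dose, activation of 40% or more, normalized to positive control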;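 note: 100% = tunicamycin at 10 µg/mL and 0% = DMSO alone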
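assay system = CHO CHOP reporter cells | amount = 500 CHO-CHOP cells per well | buffer or medium = F12 with 10% FBS | incubation = 16-18 h cell attachment, then 6 h compound exposure, 37 °C | detection = luminescence read with Steady-Glo | read-out = percent activation relative to tunicamycin control | controls = tunicamycin high control, DMSO low control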
697 NFkB inh – inhibitors of the PMA/ionomycin-induced NF-kB reporter in 697 B cells | 697 B-cell NF-kB luciferase reporter, 16 h | inhibition, % at 4 µM | 330,000 tested, 0.33% active | AID 435022; in the data active = inhibition above about 35%
XBP1 UPR activ – adaptive UPR (XBP1) activation; CHO-XBP1 luciferase reporter, IRE1-XBP1 UPR activation, luminescence; percent of tunicamycin response, DMSO as zero; 330,000 tested, 0.33% active; activation, % at 20 µM;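 active = versus positive control, 20 µM dose yields 30% or more activation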;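 note: 100% = tunicamycin at 10 µg/mL and 0% = DMSO only wells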
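Test system: CHO-XBP1 luciferase reporter cells | Buffer or medium: Serum-containing F12 medium, 10% FBS | Schedule: 6 h compound exposure at 37 °C, 5% CO2 | Detection: Steady-Glo luciferase glow luminescence, 10 min after reagent addition | Read-out basis: Activation, % of tunicamycin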
CHOP confirm – confirmation of CHOP induction inhibitors. 2,100 tested, 45% active. inhibition, % at 10 µM. shares compounds with CHOP inhibitor. CHO-CHOP promoter luciferase reporter, tunicamycin-induced, luminescence;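 active = mean of three repeat readings of reporter signal inhibition above a set limit, cut at about 70% in these data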;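 note: 0% = tunicamycin plus vehicle and 100% = wells lacking tunicamycin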
The depositor's hits bear a star.

`C(=C1/CCCC2=C1Nc1ncnn1C2c1ccccc1)/c1ccccc1` (centres undefined) gave CHOP inhibitor 112*, Jurkat NFkB inh 15, CHOP UPR activ 6, 697 NFkB inh -65, XBP1 UPR activ -8 and CHOP confirm 58.
For COC(=O)CN(c1ccccc1)S(=O)(=O)c1cc(Br)ccc1OC the results were CHOP inhibitor -4, Jurkat NFkB inh -6, CHOP UPR activ -1, 697 NFkB inh 2 and XBP1 UPR activ 0.
O=C(CC1c2ccccc2Oc2ccccc21)N1CCN(c2ccccn2)CC1 was read as CHOP inhibitor 12, Jurkat NFkB inh -5, CHOP UPR activ -1, 697 NFkB inh 6 and XBP1 UPR activ -1.
For CCOC(=O)c1nn(-c2ccccc2C)c(=O)cc1OCC(=O)N1CCN(c2ccccc2)CC1 the results were Jurkat NFkB inh 3, CHOP UPR activ 2, 697 NFkB inh -17 and XBP1 UPR activ -2.
CCOc1ccc(CCNC(=O)Cn2nc(C)n3cccc3c2=O)cc1OCC was read as Jurkat NFkB inh 12, CHOP UPR activ -1, 697 NFkB inh -2 and XBP1 UPR activ -1.
`Cc1cc(C)c(C)c(S(=O)(=O)ON2C(=O)c3ccccc3C2=O)c1C` gave CHOP inhibitor 101*, Jurkat NFkB inh -17, CHOP UPR activ 14, 697 NFkB inh 2, XBP1 UPR activ 0 and CHOP confirm 108*.
For Cc1cc(NC(=O)CSCC(=O)N(C)Cc2ccc(Cl)cc2Cl)no1 the results were Jurkat NFkB inh -10, CHOP UPR activ -1, 697 NFkB inh -32 and XBP1 UPR activ 1.
For CCC(C)[C@@H](NC(=O)OC(C)(C)C)c1nnc(S(=O)(=O)Cc2cccc(C)c2)o1 (some centres undefined) the results were CHOP inhibitor 106* and CHOP confirm 107*.
For CC1(C)Oc2ccc3ccc(=O)oc3c2/C(=C/Nc2cccc(O)c2)C1=O the results were CHOP inhibitor 106*, Jurkat NFkB inh 0, CHOP UPR activ 1, 697 NFkB inh -1, XBP1 UPR activ 0 and CHOP confirm 1.
CC(NC(=O)C(=O)NN=C1CCCC1)c1ccccc1 (centres undefined) was read as CHOP inhibitor -8, Jurkat NFkB inh -7, CHOP UPR activ 2, 697 NFkB inh 6 and XBP1 UPR activ -1.
CCOc1ccc(C(=O)C(CCC(CN(C)C)C(=O)c2ccc(OCC)cc2)CN(C)C)cc1 (centres undefined) was read as CHOP inhibitor 106* and CHOP confirm 76*.
Screening Cc1ccc(SCCNS(=O)(=O)c2ccc(F)cc2)cc1 returned CHOP inhibitor 97*, Jurkat NFkB inh -9, CHOP UPR activ 2, 697 NFkB inh -4, XBP1 UPR activ -1 and CHOP confirm 6.
`O=C(NC(c1ccccc1)c1c(O)ccc2ccccc12)c1ccccc1Cl` (centres undefined) gave CHOP inhibitor 107*, Jurkat NFkB inh 7, CHOP UPR activ 0, 697 NFkB inh -27, XBP1 UPR activ -2 and CHOP confirm 125*.
Screening Cc1sc(NC(=O)Cn2c(=O)oc3ccccc32)nc1-c1ccc(Cl)cc1 returned CHOP inhibitor 98*, Jurkat NFkB inh -4, CHOP UPR activ 0, 697 NFkB inh 12, XBP1 UPR activ -3 and CHOP confirm 34.
Screening Cn1c(Br)nc2c1c(=O)n(CC(O)COc1ccccc1)c(=O)n2C (centres undefined) returned CHOP inhibitor 25, Jurkat NFkB inh 7, CHOP UPR activ 0, 697 NFkB inh 13 and XBP1 UPR activ -1.
`Cc1oc(-c2ccc(Cl)cc2)nc1CN1CCC(C(=O)NCCCN2CCOCC2)CC1` gave CHOP inhibitor -24, Jurkat NFkB inh -6, CHOP UPR activ 1, 697 NFkB inh -2 and XBP1 UPR activ 0.
For Cc1cccc(OCC(=O)NCCCNC(=O)c2ccco2)c1 the results were Jurkat NFkB inh -5, CHOP UPR activ -2, 697 NFkB inh 9 and XBP1 UPR activ -1.
Screening Cc1ccc(-c2ccc(/C=C3/NC(=O)NC3=O)o2)cc1[N+](=O)[O-] returned CHOP inhibitor 98* and CHOP confirm -18.
COC(CN(C(=O)CCl)C(C(=O)NC1CCCCC1)c1ccc(Cl)cc1)OC (centres undefined) was read as CHOP inhibitor -109, Jurkat NFkB inh 8, CHOP UPR activ 0, 697 NFkB inh -1 and XBP1 UPR activ 0.
O=c1c(Cl)nc2cc(Cl)ccc2n1CCNc1ncc(C(F)(F)F)cc1Cl was read as CHOP inhibitor 107*, Jurkat NFkB inh 17, CHOP UPR activ -12, 697 NFkB inh 10, XBP1 UPR activ -9 and CHOP confirm 128*.
`O=c1[nH]c(Sc2ccc([N+](=O)[O-])cc2[N+](=O)[O-])nc2ccccc12` gave Jurkat NFkB inh -8, CHOP UPR activ 19, 697 NFkB inh -11 and XBP1 UPR activ 2.
`CCSc1nc2ccccc2n1C(=O)/C=C/c1ccc(OC)c(OC)c1` gave CHOP inhibitor 105*, Jurkat NFkB inh 43, CHOP UPR activ 3, 697 NFkB inh -168, XBP1 UPR activ -2 and CHOP confirm 114*.
Screening Cc1cc(C(=O)OC(C)C(=O)Nc2nc(-c3ccccc3)cs2)c(C)o1 (centres undefined) returned CHOP inhibitor 45, Jurkat NFkB inh -22, CHOP UPR activ 0, 697 NFkB inh -26 and XBP1 UPR activ -2.
Screening O=C(Nc1ccc(Cl)cc1)N1CCC(c2nc(-c3ccc(F)cc3)no2)CC1 returned CHOP inhibitor 104*, Jurkat NFkB inh 10, CHOP UPR activ 1, 697 NFkB inh -13, XBP1 UPR activ -1 and CHOP confirm 4.
Screening CCOc1ccc(NC(=S)NNc2ccnc3cc(Cl)ccc23)cc1 returned CHOP inhibitor -19, Jurkat NFkB inh -12, CHOP UPR activ 1, 697 NFkB inh 4 and XBP1 UPR activ -4.
Screening FC(F)(F)c1nc2ccccc2n2c(-c3ccc(Cl)cc3Cl)nnc12 returned CHOP inhibitor 28, Jurkat NFkB inh -5, CHOP UPR activ 2, 697 NFkB inh -17 and XBP1 UPR activ 1.
`CC(=O)c1ccccc1NC(=O)COC(=O)c1cc(C)oc1C` gave Jurkat NFkB inh 0, CHOP UPR activ 1, 697 NFkB inh 5 and XBP1 UPR activ 1.
`C=CCn1c(SCC(=O)NC(=O)NCc2ccco2)nc2sc(C)c(C)c2c1=O` gave CHOP inhibitor 104*, Jurkat NFkB inh 9, CHOP UPR activ 2, 697 NFkB inh 7, XBP1 UPR activ 2 and CHOP confirm 30.
For CCCCCCSc1ccc([C@H]2N[C@@](CC(C)C)(C(=O)OC)[C@H]3C(=O)N(C)C(=O)[C@@H]23)cc1OC the results were Jurkat NFkB inh 28, CHOP UPR activ 2, 697 NFkB inh 6 and XBP1 UPR activ -1.
For COc1cccc2sc(NC(=O)c3ccc(Br)s3)nc12 the results were CHOP inhibitor 104*, Jurkat NFkB inh -6, CHOP UPR activ 1, 697 NFkB inh -80, XBP1 UPR activ 7 and CHOP confirm 48.
